{"data": "Assay results of several laboratories", "ABL1 M351T phosphorylated": "Tyrosine-protein kinase ABL1, phosphorylated (ABL1, Homo sapiens, UniProt P00519, M351T)", "ABL1 H396P non-phosphorylated": "Tyrosine-protein kinase ABL1, non-phosphorylated (ABL1, Homo sapiens, UniProt P00519, H396P)", "ABL1 T315I phosphorylated": "Tyrosine-protein kinase ABL1, phosphorylated (ABL1, Homo sapiens, UniProt P00519, T315I)", "ABL1 T315I non-phosphorylated": "Tyrosine-protein kinase ABL1, non-phosphorylated (ABL1, Homo sapiens, UniProt P00519, T315I)", "ABL1 E255K phosphorylated": "Tyrosine-protein kinase ABL1, phosphorylated (ABL1, Homo sapiens, UniProt P00519, E255K)", "ABL1 F317I phosphorylated": "Tyrosine-protein kinase ABL1, phosphorylated (ABL1, Homo sapiens, UniProt P00519, F317I)", "ABL1 F317L phosphorylated": "Tyrosine-protein kinase ABL1, phosphorylated (ABL1, Homo sapiens, UniProt P00519, F317L)", "ABL1 non-phosphorylated": "Tyrosine-protein kinase ABL1, non-phosphorylated (ABL1, Homo sapiens, UniProt P00519)", "ABL1 H396P": "Tyrosine-protein kinase ABL1 (ABL1, Homo sapiens, UniProt P00519, H396P)", "note": "Compare with care: the assays were run in different laboratories."}
{"Compound": "C[C@@H](c1ccc(-n2cnc3c(N)ncnc32)cc1)N1CCc2nn(C)c(Cc3ccccc3)c2C1=O", "target": "ABL1 M351T phosphorylated", "observed": "binding", "technique": "competition with immobilised ligand", "tested at": "0.1 µM", "remaining binding [%]": 49}
{"Compound": "O=C(c1ccc(Nc2ncc(Cl)c(-c3cc4ccccc4s3)n2)cc1)N1CCC(N2CCCC2)CC1", "target": "ABL1 M351T phosphorylated", "observed": "binding", "technique": "competition with immobilised ligand", "tested at": "1 µM", "remaining binding [%]": 12}
{"Compound": "c1cncc(-c2cccc(Nc3nccc(NC4CCCCC4)n3)c2)c1", "target": "ABL1 H396P non-phosphorylated", "observed": "binding", "technique": "competition with immobilised ligand", "tested at": "10 µM", "remaining binding [%]": 9}
{"Compound": "COc1cnc(Nc2cccc(S(N)(=O)=O)c2)nc1N1CCN(c2ccccc2)CC1", "target": "ABL1 T315I phosphorylated", "observed": "binding", "technique": "competition with immobilised ligand", "tested at": "1 µM", "remaining binding [%]": 88}
{"Compound": "O=C(c1ccc(Nc2nccc(-c3cc4ccccc4s3)n2)cc1)N1CCC(N2CCCC2)CC1", "target": "ABL1 T315I non-phosphorylated", "observed": "binding", "technique": "competition with immobilised ligand", "tested at": "1 µM", "remaining binding [%]": 2}
{"Compound": "CS(=O)(=O)NCC[C@H](NC(=O)c1cncc2c1cnn2-c1ccc(F)cc1)c1ccnc(S(C)(=O)=O)c1", "target": "ABL1 E255K phosphorylated", "observed": "binding", "technique": "competition with immobilised ligand", "tested at": "1 µM", "remaining binding [%]": 93}
{"Compound": "Nc1ncc2c(n1)-c1c([nH]c3ccc(C#CC4CC4)cc13)CCCC2", "target": "ABL1 F317I phosphorylated", "observed": "binding", "technique": "competition with immobilised ligand", "tested at": "1 µM", "remaining binding [%]": 86}
{"Compound": "O=C1NC(c2ccccn2)Sc2ccccc21 (stereo not shown)", "target": "ABL1 E255K phosphorylated", "observed": "binding", "technique": "competition with immobilised ligand", "tested at": "1 µM", "remaining binding [%]": 77}
{"Compound": "CCN1CCN(Cc2ccc(C(=O)Nc3ccc(C)c(Oc4ccc5c(c4)CC(=O)N5)c3)cc2C(F)(F)F)CC1", "target": "Tyrosine-protein kinase ABL1, phosphorylated (ABL1, Homo sapiens, UniProt P00519, Q252H)", "observed": "binding", "technique": "competition with immobilised ligand", "tested at": "1 µM", "remaining binding [%]": 49}
{"Compound": "O=C(c1ccc(Nc2ncc(Cl)c(-c3ccc(Cl)s3)n2)cc1)N1CCC(N2CCCC2)CC1", "target": "ABL1 F317L phosphorylated", "observed": "binding", "technique": "competition with immobilised ligand", "tested at": "1 µM", "remaining binding [%]": 58}
{"Compound": "C=CC(=O)N1CCC(C(=O)NCC(=O)N2CCN(c3nc(-c4cnc(N)nc4C(F)F)nc(N4CCOCC4)n3)CC2)CC1", "target": "ABL1 T315I non-phosphorylated", "observed": "binding", "technique": "competition with immobilised ligand", "tested at": "1 µM", "remaining binding [%]": 71}
{"Compound": "O=C(Nc1c[nH]nc1C(=O)NC1CCNCC1)c1cc(F)cc(F)c1", "target": "ABL1 non-phosphorylated", "observed": "binding", "technique": "competition with immobilised ligand", "tested at": "1 µM", "remaining binding [%]": 98}
{"Compound": "Cc1cc(-n2nc(Cc3cc(F)cc(C(F)(F)F)c3)nc2C)ccc1C(N)=O", "target": "ABL1 F317L phosphorylated", "observed": "cell-free assay", "technique": "competition with immobilised ligand", "tested at": "1 µM", "remaining binding [%]": 100}
{"Compound": "Cc1cnc(Nc2ccc(C(=O)N3CCC(N4CCCC4)CC3)cc2)nc1-c1cc2ccccc2s1", "target": "ABL1 H396P non-phosphorylated", "observed": "binding", "technique": "competition with immobilised ligand", "tested at": "1 µM", "remaining binding [%]": 0.1}
{"Compound": "CN1CCN(c2cnc3c(C4CCN(C(=O)c5ccc(OC(F)(F)F)cc5N)CC4)ncnc3c2)CC1", "target": "ABL1 E255K phosphorylated", "observed": "binding", "technique": "competition with immobilised ligand", "tested at": "1 µM", "remaining binding [%]": 98}
{"Compound": "O=C(NCCCN1CCOCC1)c1ccc(Nc2ncc(Cl)c(-c3ccc(Cl)s3)n2)cc1", "target": "ABL1 F317I phosphorylated", "observed": "binding", "technique": "competition with immobilised ligand", "tested at": "1 µM", "remaining binding [%]": 99}
{"Compound": "COc1ncc2cc3ccccc3nc2c1C#N", "target": "ABL1 T315I phosphorylated", "observed": "cell-free assay", "technique": "competition with immobilised ligand", "tested at": "5 µM", "remaining binding [%]": 89}
{"Compound": "N[C@H]1CCN(c2nccc(-c3cnn4ncccc34)n2)C1", "target": "ABL1 H396P", "observed": "binding", "tested at": "1 µM", "remaining binding [%]": 58}
{"Compound": "O=C(NCC1CCOCC1)c1n[nH]cc1NC(=O)c1c(F)cccc1F", "target": "ABL1 T315I phosphorylated", "observed": "binding", "technique": "competition with immobilised ligand", "tested at": "1 µM", "remaining binding [%]": 91}
{"Compound": "CC1CCCN1c1nccc(-c2cnn3ncccc23)n1 (stereo not shown)", "target": "Tyrosine-protein kinase ABL1 (ABL1, Homo sapiens, UniProt P00519, Y253F)", "observed": "binding", "tested at": "1 µM", "remaining binding [%]": 96}
{"Compound": "O=S(=O)(NC1CCC(c2cc(F)ccc2F)(S(=O)(=O)c2ccc(Cl)cc2)CC1)C(F)(F)F (stereo not shown)", "target": "ABL1 H396P non-phosphorylated", "observed": "cell-free assay", "technique": "competition with immobilised ligand", "tested at": "1 µM", "remaining binding [%]": 100}
{"Compound": "CNC(=O)[C@@H]1CC[C@@H](n2c(-c3ccc4cnccc4c3)nc3ccc(C(=O)NCc4cccc(C(N)=O)c4)cc32)C1", "target": "Tyrosine-protein kinase ABL1, non-phosphorylated (ABL1, Homo sapiens, UniProt P00519, Q252H)", "observed": "binding", "technique": "competition with immobilised ligand", "tested at": "1 µM", "remaining binding [%]": 87}
{"Compound": "O=C(NCCCN1CCOCC1)c1ccc(Nc2nccc(-c3cc4ccccc4s3)n2)cc1", "target": "ABL1 F317L phosphorylated", "observed": "binding", "technique": "competition with immobilised ligand", "tested at": "1 µM", "remaining binding [%]": 75}
{"Compound": "COc1ccnn2ncc(-c3ccnc(N(C)C)n3)c12", "target": "ABL1 H396P", "observed": "binding", "tested at": "1 µM", "remaining binding [%]": 100}
{"Compound": "O=C(Nc1cnc(Oc2ccc(F)cc2)nc1)N1CCc2ncccc2[C@@H]1c1ccc(F)cc1", "target": "ABL1 T315I non-phosphorylated", "observed": "cell-free assay", "technique": "competition with immobilised ligand", "tested at": "1 µM", "remaining binding [%]": 100}
{"Compound": "CN(C)c1nccc(-c2cnc3ncccn23)n1", "target": "ABL1 non-phosphorylated", "observed": "binding", "technique": "competition with immobilised ligand", "tested at": "1 µM", "remaining binding [%]": 84}
{"Compound": "C[C@H](c1ccc(F)cc1)N(Cc1cccc(C(=O)O)c1)C(=O)c1cnc2ccccc2c1", "target": "ABL1 T315I non-phosphorylated", "observed": "cell-free assay", "technique": "competition with immobilised ligand", "tested at": "1 µM", "remaining binding [%]": 85}
{"Compound": "CN(c1nccc(-c2cnn3ncccc23)n1)C1CC1", "target": "Tyrosine-protein kinase ABL1 (ABL1, Homo sapiens, UniProt P00519, E255K)", "observed": "binding", "tested at": "1 µM", "remaining binding [%]": 100}
{"Compound": "O=C(N[C@H]1CCCCC/C=C\\C2C[C@@]2(C(=O)O)NC(=O)[C@@H]2C[C@@H](Oc3ccncc3)CN2C1=O)OC1CCCC1 (stereo partly shown)", "target": "ABL1 M351T phosphorylated", "observed": "binding", "technique": "competition with immobilised ligand", "tested at": "1 µM", "remaining binding [%]": 89}
{"Compound": "CN(CCCC(F)(F)F)c1nccc(-c2cnn3ncccc23)n1", "target": "Tyrosine-protein kinase ABL1 (ABL1, Homo sapiens, UniProt P00519, M351T)", "observed": "binding", "tested at": "1 µM", "remaining binding [%]": 100}
{"Compound": "COc1cnc(Nc2cccc(S(N)(=O)=O)c2)nc1N1CCN(c2ccccc2)C(=O)C1", "target": "ABL1 T315I non-phosphorylated", "observed": "binding", "technique": "competition with immobilised ligand", "tested at": "1 µM", "remaining binding [%]": 83}
